KCNK9 block = KCNK9 potassium channel inhibitors, primary screen, HEK293 cells, thallium flux; actives 1.2% (n = 310,000); B-score at 10 µM; AID 488922, 2010; Potassium channel subfamily K member 9 (Homo sapiens), Q9NPC2; FluxOR thallium flux fluorescence; hits give low values;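 active means ratio B-score over 3 SD below the library mean, with starting fluorescence within 5 SD of its mean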;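 further: negative B-score means less thallium flux so channel inhibition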
Kir21 block = inhibitors of mouse Kir2.1 inward-rectifier potassium channel; Inward rectifier potassium channel 2 (Mus musculus), P35561; HEK293-Kir2.1, FluxOR thallium flux fluorescence; hits give low values; B-score at 10 µM; actives 0.85% (n = 310,000);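 active means fluorescence ratio B-score at or below minus 3 SD of library scores, with starting-brightness B-score within 2 SD, cut at about -4.2 in these data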;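 further: channel flux triggered by added potassium and thallium sulfate stimulus; B-score of peak minus minimum fluorescence over baseline after thallium stimulus; more negative B-score means stronger Kir2.1 block with less thallium influx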
KCNK3 inh = human KCNK3 channel inhibitors, primary screen, CHO cells, FluxOR thallium flux, B-score | Potassium channel subfamily K member 3 (Homo sapiens), O14649 | FluxOR fluorescence; hits give low values | B-score at 10 µM | actives 0.84% (n = 340,000);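 active means B-score under library mean minus 4 SD, starting fluorescence ratio at most library mean plus 5 SD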;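 further: more negative B-score means stronger inhibition of thallium flux through KCNK3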
Target sequence (O14649 whole entry, looked up): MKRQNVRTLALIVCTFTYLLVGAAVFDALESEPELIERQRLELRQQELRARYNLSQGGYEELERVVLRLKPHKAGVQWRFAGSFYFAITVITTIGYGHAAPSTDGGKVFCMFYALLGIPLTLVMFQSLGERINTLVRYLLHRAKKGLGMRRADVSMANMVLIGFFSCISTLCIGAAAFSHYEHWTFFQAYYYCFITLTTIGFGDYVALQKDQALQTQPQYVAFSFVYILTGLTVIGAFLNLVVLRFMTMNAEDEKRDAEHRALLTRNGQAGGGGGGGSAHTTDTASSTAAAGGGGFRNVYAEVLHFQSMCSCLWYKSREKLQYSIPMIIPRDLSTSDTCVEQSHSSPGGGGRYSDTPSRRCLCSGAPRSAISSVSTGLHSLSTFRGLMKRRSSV
KCNQ1 inh = inhibitors of human KCNQ1 channel, primary screen, cell-based, thallium flux, high-throughput; Potassium voltage-gated channel subfamily KQT member 1 (Homo sapiens), P51787; CHO-K1 KCNQ1, FluxOR thallium flux fluorescence; hits give high values; B-score at 10 µM; actives 1.3% (n = 310,000); AID 2642, 2010;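 active means compounds whose thallium flux B-score, printed positive for inhibition, exceeds three library SD while starting fluorescence stays within three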;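 further: channel opened by potassium depolarization with thallium stimulus after 20 min compound exposure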
hERG rescue = hERG rescue from dofetilide block, primary screen, cell-based, CHO-hERG, FluxOR thallium flux, dofetilide IC70 | activation (rescue from dofetilide block), less the hit threshold, % at 10 µM | actives 0.51% (n = 310,000) | dofetilide IC70 present | Voltage-gated inwardly rectifying potassium channel KCNH2 (Homo sapiens), Q12809 | AID 1511, 2009;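 active means activation above the mean of controls blocked by dofetilide plus 5 SD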;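 further: thallium influx through hERG after potassium depolarization seen as dye fluorescence rise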
KCNQ1 pot = potentiators or activators of KCNQ1 channel, primary screen, cell-based, thallium flux, high-throughput | actives 0.35% (n = 310,000) | Potassium voltage-gated channel subfamily KQT member 1 (Homo sapiens), P51787 | B-score at 10 µM | CHO-K1 KCNQ1, thallium flux FluxOR fluorescence; hits give high values;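 active means fluorescence ratio B-score, a plate-corrected score, at least three library SD, with initial intensity B-score within 5 SD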
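Medium – assay buffer, equal DMSO in all wells · Material – CHO-K1 cell line with stable KCNQ1 potassium channel expression · Signal – kinetic FluxOR thallium fluorescence, 10-s 1-Hz baseline, 110-s post-stimulus read · Compound – single concentration per compound, DMSO matched to controls · Schedule – 37 °C overnight plating, 90-min dark dye load, 20-min compound pretreatment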
Starred values were filed as active, the others as inactive. Rows were chosen to be rich in hits. Some 3.7% of all compounds tested hit in one or more screens of this group.

`COc1ccc(C[C@H]2CN3C(=NC[C@H]3Cc3ccccc3)N2CCNC(=O)c2ccc(C)c(Br)c2)cc1` gave KCNK9 block inactive, Kir21 block -7.3*, KCNK3 inh inactive, KCNQ1 inh 7*, hERG rescue -27 and KCNQ1 pot inactive.
Screening Cc1cccc(-n2cc(-c3ccccc3)c3c(=O)[nH]cnc32)c1 returned KCNK9 block -7.2*, Kir21 block -0.66, KCNK3 inh inactive, KCNQ1 inh inactive, hERG rescue -14 and KCNQ1 pot inactive.
`COc1ccc(NC2=C(C(C)=O)C(c3ccc(N(C)C)cc3)C(C(C)=O)C(C)(O)C2)cc1` (stereo not drawn) gave KCNK9 block inactive, Kir21 block 0.05, KCNK3 inh inactive, KCNQ1 inh inactive, hERG rescue -7 and KCNQ1 pot inactive.
For O=C(NNC(=O)c1ccncc1)Nc1ccc([N+](=O)[O-])cc1 the results were KCNK9 block inactive, Kir21 block 0.46, KCNK3 inh inactive, KCNQ1 inh 7*, hERG rescue -3 and KCNQ1 pot inactive.
For CC(=O)N(Cc1ccc(Br)cc1)c1cccc(C)c1C the results were KCNK9 block inactive, Kir21 block -4.9*, KCNK3 inh inactive, KCNQ1 inh inactive, hERG rescue -6 and KCNQ1 pot inactive.
`Cc1nn(C)cc1[C@@H]1C[C@H]2CN(Cc3cccc(Cl)c3)C(=O)[C@]23CCCN13` gave KCNK9 block inactive, Kir21 block 0.81, KCNK3 inh inactive, KCNQ1 inh inactive, hERG rescue -8 and KCNQ1 pot inactive.
O=C(/C=C/c1ccc(S(=O)(=O)NCc2ccco2)cc1)N1CCN(c2ccccc2)CC1 was read as KCNK9 block inactive, Kir21 block 0.11, KCNK3 inh inactive, KCNQ1 inh inactive, hERG rescue -6 and KCNQ1 pot inactive.
Screening O=C(COC(=O)c1cccnc1Cl)Nc1ccc2c(c1)OCCO2 returned KCNK9 block inactive, Kir21 block 1.6, KCNK3 inh inactive, KCNQ1 inh inactive, hERG rescue 37* and KCNQ1 pot inactive.
`Cc1nn(-c2ccccc2)c(Cl)c1/C=N\NC(=O)c1cncc(Br)c1` gave KCNK9 block inactive, Kir21 block -0.11, KCNK3 inh inactive, KCNQ1 inh inactive, hERG rescue -12 and KCNQ1 pot inactive.
Screening OC(CNCc1ccccc1F)COc1cccc2ccccc12 (stereo not drawn) returned KCNK9 block inactive, Kir21 block -6.9*, KCNK3 inh inactive, KCNQ1 inh inactive, hERG rescue -7 and KCNQ1 pot inactive.
Cc1ccc(C2(CCNCc3ccc(N(C)C)cc3)CCOC(C(C)C)C2)cc1 (stereo not drawn) was read as KCNK9 block inactive, Kir21 block -4.7*, KCNK3 inh inactive, KCNQ1 inh inactive, hERG rescue -18 and KCNQ1 pot inactive.
Screening COc1ccc2nc(NC(=O)CN3CCOCC3)sc2c1 returned KCNK9 block inactive, Kir21 block -1.2, KCNK3 inh inactive, KCNQ1 inh inactive, hERG rescue 7.3* and KCNQ1 pot inactive.
Screening COc1ccc(OCC(=O)Nc2cccc(OC)c2)cc1 returned KCNK9 block inactive, Kir21 block 0.81, KCNK3 inh inactive, KCNQ1 inh inactive, hERG rescue -8 and KCNQ1 pot inactive.
For O=C(CCC1CCCCC1)NCCN1C2=NC[C@H](Cc3ccc(O)cc3)N2C[C@H]1Cc1ccc(O)cc1 the results were KCNK9 block inactive, Kir21 block 1.7, KCNK3 inh inactive, KCNQ1 inh inactive, hERG rescue -8 and KCNQ1 pot inactive.
Cc1cccc(-n2ncc3c(N(C)Cc4ccccc4)ncnc32)c1 was read as KCNK9 block inactive, Kir21 block -0.74, KCNK3 inh -11*, KCNQ1 inh inactive, hERG rescue -9 and KCNQ1 pot inactive.
Screening O=C(c1cc(-c2ccccc2)nn1-c1ccccc1)N1CCN(S(=O)(=O)c2cccc(F)c2)CC1 returned KCNK9 block inactive, Kir21 block 0.02, KCNK3 inh inactive, KCNQ1 inh inactive, hERG rescue -9 and KCNQ1 pot inactive.
